This is an account of results in ChEMBL document CHEMBL2163344, “Immunomodulatory properties of novel nucleotide oligomerization domain 2 (nod2) agonistic desmuramyldipeptides” (J Med Chem, 2012).

Data set [1] relates to PBMC. Description: Immunomodulatory activity in human PBMCs assessed as increase in PMA/ionomycin-induced IL-1beta release at 20 uM incubated for 18 hrs by multiplexed cytokine assay. Format: functional, cell-based. The method, boiled down: (§1)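 Ficoll-isolated human PBMC, 1 × 10^6 cells per well, treated with 20 μM compound (DMSO ≤0.1%) plus PMA 3.33 ng/mL and ionomycin 500 nM for 18 h at 37 °C, 5% CO2. Cell-free supernatant cytokines measured by CBA human inflammatory kit on a flow cytometer against recombinant standards. Reported as % of PMA/ionomycin-only release; duplicates, three experiments, three donors.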

Data set [2] deals with PBMC. Description: Immunomodulatory activity in human PBMCs assessed as increase in PMA/ionomycin-induced IL8 release at 20 uM incubated for 18 hrs by multiplexed cytokine assay. Format: functional, cell-based.
In data set [3] the target is Toll-like receptor 3 (Homo sapiens) (UniProt O15455). As to the kind of experiment: Agonist activity at human TLR3 expressed in Ramos blue cells assessed as stimulation of NF-kB/AP-1 activity at 20 uM incubated for 18 hrs using quanti blue assay based SEAP reporter gene assay. Format: functional, cell-based. The method, boiled down:
(§2)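 Ramos-Blue control cells (TLR3/7/9 and Nod1, no Nod2; stable NF-κB/AP-1-inducible SEAP reporter) at 1 × 10^6 cells/mL, exposed 18 h to 20 μM compound. SEAP in supernatant read with QUANTI-Blue reagent (3 h, 37 °C), absorbance 640 nm; activity compared with untreated cells.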

In data set [4] the test system is PBMC. Description: Immunomodulatory activity in human PBMCs assessed as increase in PMA/ionomycin-induced IL10 release at 20 uM incubated for 18 hrs by multiplexed cytokine assay. The format is functional, cell-based.
Data set [5] relates to PBMC. Description: Immunomodulatory activity in human PBMCs assessed as increase in PMA/ionomycin-induced IL-12p70 release at 20 uM incubated for 18 hrs by multiplexed cytokine assay. The format is functional, cell-based. The method, boiled down:
as §1

Data set [6] concerns the target T1, Toll-like receptor 7 (Homo sapiens) (UniProt Q9NYK1).
T1 sequence (whole entry): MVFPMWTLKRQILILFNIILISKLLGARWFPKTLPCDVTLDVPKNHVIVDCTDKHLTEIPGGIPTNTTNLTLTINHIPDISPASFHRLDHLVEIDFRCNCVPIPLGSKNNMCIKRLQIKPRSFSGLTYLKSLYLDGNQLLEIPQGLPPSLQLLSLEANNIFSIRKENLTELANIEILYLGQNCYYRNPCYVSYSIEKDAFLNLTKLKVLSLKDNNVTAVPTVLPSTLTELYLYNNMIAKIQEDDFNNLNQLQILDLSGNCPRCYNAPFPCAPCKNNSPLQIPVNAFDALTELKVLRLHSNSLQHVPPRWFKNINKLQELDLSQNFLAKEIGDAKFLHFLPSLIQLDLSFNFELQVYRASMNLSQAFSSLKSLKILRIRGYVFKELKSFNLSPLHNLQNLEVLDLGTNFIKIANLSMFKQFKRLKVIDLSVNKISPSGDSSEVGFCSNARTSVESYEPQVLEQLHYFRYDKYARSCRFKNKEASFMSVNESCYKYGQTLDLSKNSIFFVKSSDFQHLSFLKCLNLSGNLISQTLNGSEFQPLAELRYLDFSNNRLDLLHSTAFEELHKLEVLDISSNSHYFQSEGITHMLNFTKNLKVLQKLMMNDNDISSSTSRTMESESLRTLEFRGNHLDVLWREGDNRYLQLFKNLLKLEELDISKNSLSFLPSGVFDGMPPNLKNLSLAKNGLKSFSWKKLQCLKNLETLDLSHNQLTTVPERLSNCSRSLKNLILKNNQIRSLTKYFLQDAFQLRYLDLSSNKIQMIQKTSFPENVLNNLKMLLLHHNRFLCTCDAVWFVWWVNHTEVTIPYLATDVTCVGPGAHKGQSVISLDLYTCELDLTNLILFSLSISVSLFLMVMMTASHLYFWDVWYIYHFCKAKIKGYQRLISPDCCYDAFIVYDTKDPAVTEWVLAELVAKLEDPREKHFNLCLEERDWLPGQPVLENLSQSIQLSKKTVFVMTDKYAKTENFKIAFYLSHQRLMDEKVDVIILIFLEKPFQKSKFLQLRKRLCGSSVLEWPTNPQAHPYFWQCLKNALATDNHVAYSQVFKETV
Description: Agonist activity at human TLR7 expressed in Ramos blue cells assessed as stimulation of NF-kB/AP-1 activity at 20 uM incubated for 18 hrs using quanti blue assay based SEAP reporter gene assay. Format: functional, cell-based. The procedure, abridged: as §2

Data set [7] has as its system PBMC. As to the kind of experiment: Cytotoxicity against human PBMCs assessed as residual metabolic activity at 20 uM in presence of PMA and ionomycin after 18 hrs by MTS assay. Format: ADME, cell-based. The method, boiled down:
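Human PBMC (1 × 10^6 cells/mL, triplicate) given 20 μM compound together with PMA 3.33 ng/mL and ionomycin 500 nM for 18 h. MTS metabolic activity compared with the PMA/ionomycin-only control.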

Data set [8] deals with T2, Toll-like receptor 9 (Homo sapiens) (UniProt Q9NR96).
T2 sequence (whole entry): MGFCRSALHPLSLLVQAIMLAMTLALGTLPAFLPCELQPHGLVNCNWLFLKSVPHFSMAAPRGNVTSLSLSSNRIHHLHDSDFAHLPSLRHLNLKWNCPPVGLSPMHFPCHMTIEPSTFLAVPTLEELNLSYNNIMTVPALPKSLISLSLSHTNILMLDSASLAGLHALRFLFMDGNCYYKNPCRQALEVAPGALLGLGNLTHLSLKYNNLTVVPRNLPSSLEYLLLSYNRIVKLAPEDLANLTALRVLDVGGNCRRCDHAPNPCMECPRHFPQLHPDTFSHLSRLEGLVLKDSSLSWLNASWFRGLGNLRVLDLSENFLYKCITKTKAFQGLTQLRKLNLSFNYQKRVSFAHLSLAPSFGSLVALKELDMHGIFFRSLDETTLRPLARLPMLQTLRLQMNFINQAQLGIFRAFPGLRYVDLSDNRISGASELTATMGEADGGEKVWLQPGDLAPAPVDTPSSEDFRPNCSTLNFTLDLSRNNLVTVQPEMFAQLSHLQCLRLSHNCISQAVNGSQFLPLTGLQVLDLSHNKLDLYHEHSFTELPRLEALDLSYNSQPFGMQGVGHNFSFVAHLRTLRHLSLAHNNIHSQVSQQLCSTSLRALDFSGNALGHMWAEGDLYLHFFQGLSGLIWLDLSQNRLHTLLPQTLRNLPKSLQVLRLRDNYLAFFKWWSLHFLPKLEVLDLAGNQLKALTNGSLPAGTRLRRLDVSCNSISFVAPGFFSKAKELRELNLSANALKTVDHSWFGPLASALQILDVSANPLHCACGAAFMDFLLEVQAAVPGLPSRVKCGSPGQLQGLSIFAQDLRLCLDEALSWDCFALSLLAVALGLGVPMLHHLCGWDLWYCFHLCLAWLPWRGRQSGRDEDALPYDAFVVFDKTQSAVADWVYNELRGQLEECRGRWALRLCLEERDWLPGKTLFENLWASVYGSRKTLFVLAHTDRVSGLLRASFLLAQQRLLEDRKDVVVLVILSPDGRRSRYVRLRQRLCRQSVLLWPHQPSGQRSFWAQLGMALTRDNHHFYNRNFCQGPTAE
Description: Agonist activity at human TLR9 expressed in Ramos blue cells assessed as stimulation of NF-kB/AP-1 activity at 20 uM incubated for 18 hrs using quanti blue assay based SEAP reporter gene assay. Format: functional, cell-based. The procedure, abridged: as §2

Calls of active or inactive are those of the source. No cut-off for these calls is given here.

Chain of Toll-like receptor 3 (Homo sapiens) (O15455 whole entry): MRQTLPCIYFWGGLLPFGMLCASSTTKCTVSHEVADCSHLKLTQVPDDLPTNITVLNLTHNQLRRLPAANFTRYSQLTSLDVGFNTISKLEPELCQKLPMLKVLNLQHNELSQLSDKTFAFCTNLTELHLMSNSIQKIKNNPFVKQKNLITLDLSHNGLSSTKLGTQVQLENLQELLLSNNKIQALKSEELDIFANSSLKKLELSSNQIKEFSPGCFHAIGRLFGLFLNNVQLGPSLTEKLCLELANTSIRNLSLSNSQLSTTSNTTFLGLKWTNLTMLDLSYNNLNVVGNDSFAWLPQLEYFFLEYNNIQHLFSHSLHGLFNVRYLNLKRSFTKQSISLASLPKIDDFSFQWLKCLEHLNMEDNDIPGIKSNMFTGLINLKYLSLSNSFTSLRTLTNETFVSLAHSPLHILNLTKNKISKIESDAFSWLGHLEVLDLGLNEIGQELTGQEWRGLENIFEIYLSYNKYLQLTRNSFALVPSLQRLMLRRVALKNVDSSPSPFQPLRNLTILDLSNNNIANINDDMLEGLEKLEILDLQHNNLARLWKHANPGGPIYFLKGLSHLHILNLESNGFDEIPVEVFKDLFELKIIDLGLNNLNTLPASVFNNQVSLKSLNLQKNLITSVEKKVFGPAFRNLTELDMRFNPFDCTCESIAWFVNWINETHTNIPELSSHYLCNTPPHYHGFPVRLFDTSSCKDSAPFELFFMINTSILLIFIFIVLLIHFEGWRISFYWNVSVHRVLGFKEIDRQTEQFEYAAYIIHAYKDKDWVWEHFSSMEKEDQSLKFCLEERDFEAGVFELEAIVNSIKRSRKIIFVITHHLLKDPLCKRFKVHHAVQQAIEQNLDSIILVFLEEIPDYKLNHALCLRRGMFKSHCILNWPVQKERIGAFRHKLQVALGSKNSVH

Regarding `CCOC(=O)CC[C@@H](NC(=O)[C@H](C)NC(=O)CCCCN1C(=O)c2ccccc2S1(=O)=O)C(=O)OCC`, the outcome (in the data set on PBMC [1]; with PBMC [2]; in data set [3]; with PBMC [4]; with PBMC [5]; in data set [6]) was inactive. The result in data set [8] was inactive. In the data set on PBMC [7], the Activity entry is given as “Non-toxic”.

With `CCOC(=O)CC[C@@H](NC(=O)[C@H](C)NC(=O)COCCN1C(=O)c2ccccc2S1(=O)=O)C(N)=O`, the result (in the data set on PBMC [1]; with PBMC [2]; in data set [3]; in the data set with PBMC [4]; in the data set with PBMC [5]; in data set [6]) was inactive. The result in data set [8] was inactive. Moreover, the Activity entry in the data set with PBMC [7] is on record as “Non-toxic”.

Consider `CCOC(=O)CC[C@@H](NC(=O)[C@H](C)NC(=O)C1=C2c3ccccc3S(=O)(=O)N2CCC1)C(=O)OCC`, for which the result in the data set with PBMC [1] and with PBMC [5] was Active. In addition, the outcome (with PBMC [2]; in data set [3]; in the data set with PBMC [4]; in data set [6]; in data set [8]) was inactive. For the same compound, in the data set on PBMC [7], the Activity entry is recorded as “Non-toxic”.

Regarding `CCOC(=O)CC[C@@H](NC(=O)[C@H](C)NC(=O)CNC(=O)c1cc2ccccc2[nH]1)C(=O)OCC`, the outcome with PBMC [1] and with PBMC [5] was Active. In addition, the outcome (in the data set with PBMC [2]; in data set [3]; in the data set on PBMC [4]; in data set [6]; in data set [8]) was inactive. The Activity result with PBMC [7] is on record as “Non-toxic”.

With `CCOC(=O)CC[C@@H](NC(=O)[C@H](C)NC(=O)CCCCN1C(=O)c2ccccc2S1(=O)=O)C(N)=O`, the result (with PBMC [1]; with PBMC [2]; in data set [3]; in the data set with PBMC [4]; in the data set on PBMC [5]; in data set [6]) was inactive. Further, the outcome in data set [8] was inactive. Further, the Activity entry in the data set on PBMC [7] is “Non-toxic”.

Regarding `CCOC(=O)CC[C@@H](NC(=O)[C@H](C)NC(=O)CNC(=O)c1cc2ccccc2[nH]1)C(N)=O`, the outcome (in the data set with PBMC [1]; in the data set with PBMC [2]; in data set [3]; in the data set with PBMC [4]; with PBMC [5]; in data set [6]) was inactive. Further, the result in data set [8] was inactive. Moreover, the Activity result in the data set on PBMC [7] was “Non-toxic”.

Take `CCOC(=O)CC[C@@H](NC(=O)[C@H](C)NC(=O)COCCN1C(=O)c2ccccc2S1(=O)=O)C(=O)OCC`: the outcome (with PBMC [1]; with PBMC [2]; in data set [3]; with PBMC [4]; in the data set on PBMC [5]; in data set [6]) was inactive. Further, the outcome in data set [8] was inactive. Also, the Activity entry with PBMC [7] was “Non-toxic”.

Turning to `CCCCOC(=O)[C@@H](CCC(N)=O)NC(=O)[C@H](C)NC(=O)[C@@H](C)O[C@H]1[C@H](O)[C@@H](CO)OC(O)[C@@H]1NC(C)=O` (some centres undefined) [MURABUTIDE], the outcome in the data set with PBMC [1] and with PBMC [5] was Active. For the same compound, the outcome (in the data set on PBMC [2]; in data set [3]; with PBMC [4]; in data set [6]; in data set [8]) was inactive. Besides, the Activity entry with PBMC [7] is reported as “Non-toxic”.
